Screening results from PubChem.
This is a sample that favours compounds with a hit; in the whole collection about 2.7% have one here.
Env fusion inh – inhibitors of HIV Env-mediated cell fusion | HeLa-JRFL Env/CEM21 cell fusion, luciferase | inhibition, % at 12.3 µM | actives 1.1% (n = 360,000) | AID 651610;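 active = mean replicate inhibition score of at least 50 and every replicate individually at or above 50; inconclusive = only one of the two criteria met; inactive = mean below 50 and not all replicates reaching 50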;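 note: 0% = plate neutral controls and 100% = maraviroc near 300 nM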
FGF22 binding – binders of recombinant human FGF22 by thermal shift; SYPRO orange fluorescence; percent of sucrose octasulfate shift, DMSO zero; activity (Tm shift, normalised), % at 9.99 µM; actives 1.5% (n = 340,000); AID 651658;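 active = mean Tm shift, scaled 0 neutral to 100 positive control, at about 1.3% or above, every replicate too, limit read from the data; inconclusive = no clear call, values can overlap the other calls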
Target sequence (Q9HCT0 whole entry, looked up): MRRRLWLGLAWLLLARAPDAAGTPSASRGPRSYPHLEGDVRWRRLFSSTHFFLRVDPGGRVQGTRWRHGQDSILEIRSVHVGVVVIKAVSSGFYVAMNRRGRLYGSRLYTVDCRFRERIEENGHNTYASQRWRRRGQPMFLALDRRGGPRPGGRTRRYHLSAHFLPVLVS
E-sel inducer – induces E-selectin expression in human endothelial cells; actives 0.37% (n = 260,000); activation, % at 7.58 µM; AID 686992; HUVEC E-selectin immunofluorescence imaging; normalized: neutral wells 0, TNF-alpha wells 100;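 active = mean E-selectin-positive cell signal at least 10% of the positive control, reached in at least 60% of replicates, without over 20% cell loss; inconclusive = no rule given, readout overlaps actives, possibly toxicity-flagged; inactive = the rest, including those meeting only one limit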
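assay system = HUVEC, human umbilical vein endothelial cells | input = 3,000 HUVEC seeded per well | medium = EGM-2 growth medium on 0.1% gelatin-coated wells | dosing = one compound dose added by pin transfer | signal = immunofluorescence imaging | read-out basis = % PE-positive cells | control set = TNF-alpha, DMSO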
S100A4 inh HTS – inhibitors of human S100A4 binding to myosin IIA peptide | actives 0.14% (n = 360,000) | P26447 | inhibition, % at 10.7 µM | S100A4/TAMRA-MyoIIA peptide fluorescence polarization | AID 652163;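 active = mean inhibition of at least 70% across replicates, with every replicate also reaching that level; inconclusive = mean inhibition reaches 70% but some replicates fall short; inactive = mean inhibition below 70%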
Target sequence (P26447 whole entry, looked up): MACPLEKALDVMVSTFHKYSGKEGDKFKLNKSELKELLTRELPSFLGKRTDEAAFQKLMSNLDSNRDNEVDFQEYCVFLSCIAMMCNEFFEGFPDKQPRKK
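Material: S100A4 monomer protein | Medium: HEPES pH 7.2 with CaCl2, KCl, NaCl, DTT, Triton | Reagent: Labelled myosin peptide probe, 5 nM | Doses: One dose per compound | Times: 5 min incubation before reading | Benchmarks: Neutral control DMSO, positive control TFP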
F508del corr – correctors of CFTR F508del function in bronchial epithelial cells; CFBE cells, YFP halide quenching; stimulated with forskolin plus potentiator P3; % fluorescence drop versus neutral controls; activity (quench increase), % at 7.58 µM; actives 0.36% (n = 350,000);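 active = mean added fluorescence quench of at least 8% versus neutral control, with both replicates also reaching 8%; inconclusive = only one of the mean or replicate conditions met; inactive = mean below 8% and not both replicates reaching 8%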;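 note: cells transiently co-express mutant CFTR-F508del with the halide-sensitive YFP; corrector assay measuring rescue of mutant channel to the surface after 24 h compound exposure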
* marks the source's active call; other numbers are inactive results; ? = inconclusive; · = no result shown; [ ] = dose if it differs, or a comment.

SMILES	Env fusion inh	FGF22 binding	E-sel inducer	S100A4 inh HTS	F508del corr
O=S(Cc1ccc(Br)cc1)Cc1nnc(SCc2ccc(Cl)cc2)n1-c1ccccc1 (stereo not given)	65*	·	·	·	·
Cn1c(CS(=O)Cc2c(Cl)cccc2Cl)nnc1SCc1ccc(Cl)cc1 (stereo not given)	62*	·	·	·	·
COc1ccc(NC(=O)COC(=O)C2=COCCO2)cc1OC	-16	44*	1	-1	1
Cc1cc(C)cc(-n2ncc3c2CCCC3NC(=O)c2cc(C)n(C)n2)c1 (stereo not given)	6	0	1	-2	3
CN(C)C(=O)[C@H]1[C@H](CO)[C@H]2Cn3c(ccc(C4=CCCC4)c3=O)[C@H]2N1C(=O)c1ccccc1F	3[16.7 µM]	0	0	·	·
Cc1ccccc1-c1ccc2c(c1)O[C@H](CN(C)C(=O)Nc1ccc(C(F)(F)F)cc1)[C@H](C)CN([C@@H](C)CO)S2(=O)=O	56*[16.7 µM]	0	0	1	-3
CC(=O)N(C)C[C@H]1Oc2cc(C#CC(C)C)ccc2S(=O)(=O)N([C@H](C)CO)C[C@@H]1C	-12[16.7 µM]	0	0	-51	3
Cc1ccc(Nc2nc(N)c3ccccc3n2)cc1Cl	-307	2.2*	1	1	-6
Cc1cc(Cl)c(S(=O)(=O)N2CCCCCC2)cc1OCC(=O)NC1CCCCC1	51*	·	·	·	·
Cc1nnc(NC(=O)C2CCCCC2)s1	65*	·	·	·	·
c1ccc(Nc2nnc(-c3cccnc3)s2)cc1	-51	0	48*	-1	-5
CNS(=O)(=O)c1cccc(C(=O)OCC(=O)Nc2ccc(N3CCCCC3)cc2)c1	4	43*	·	-5	-4
Cc1ccc(NC(=O)CCC(=O)NNC(=O)C(C)(C)C)c(C)c1	2	0	0	1	-2
COc1ccc2c(c1)CC/C2=N\OC(=O)c1ccccc1C	-162	0	-1	2	0
O=S(=O)(c1ccc(F)cc1)N1CCCCN2[C@H](CO)[C@H](c3ccc(C#CC4CCCC4)cc3)[C@H]2C1	·	-1	·	22	0
Cc1ccc(S(=O)(=O)NCC[C@@H]2CC[C@H](NC(=O)c3cnccn3)[C@H](CO)O2)cc1	-10[16.7 µM]	0	-2	0	2
CCOP(=O)(OCC)C(NC(=O)Nc1c(C)cc(C)cc1C)c1ccccc1 (stereo not given)	-7	43*	·	-1	·
CC(=O)c1ccc(NC(=S)Nc2ccc3cn[nH]c3c2)cc1	16	1.8*	·	-4	1
O=C(Nc1nc(-c2ccc(-c3ccccc3)cc2)cs1)c1cc([N+](=O)[O-])ccc1N1CCOCC1	12	43*	·	-1	0
C[C@H](C(=O)N(C)C[C@@H]1OCc2ccccc2-c2ccccc2C(=O)N([C@@H](C)CO)C[C@@H]1C)c1ccccc1	58*[16.7 µM]	0	0	-2	3
O=C(Cc1cccs1)N(Cc1cccs1)C1(C(=O)NC2CCCCC2)CCCCC1	79*	·	·	·	·
CCc1nc2ccccc2c(C(=O)OCC(=O)Nc2ccc(NC(C)=O)cc2)c1C	-1	0	·	-22	2
O=C(NC1CCCC1)[C@@H]1[C@@H](CO)[C@@H]2Cn3c(ccc(-c4cccnc4)c3=O)[C@H]1N2CC1CC1	·	0	0	·	-1
O=C(CCc1ccccc1)Nc1ccc(S(=O)(=O)Nc2nccs2)cc1	17	0	0	-3	-1
Cc1cc(C)nc(-n2ncc3c2CCCC3=O)n1	-25	43*	·	0	2
SMILES	Env fusion inh	FGF22 binding	E-sel inducer	S100A4 inh HTS	F508del corr
CCCNC(=O)N1[C@H](CO)[C@@H](c2ccc(C3=CCCC3)cc2)[C@H]1CNC(C)=O	·	·	0	·	3
C[C@H]1CCCCO[C@@H](CN(C)C(=O)Nc2ccc3c(c2)OCO3)[C@@H](C)CN([C@@H](C)CO)C(=O)c2cc(NC(=O)Nc3ccc(C(F)(F)F)cc3)ccc2O1	14[16.7 µM]	0	5	-25	6
CCCN1C(=O)/C(=C\C=C2\N(CC)c3ccccc3C2(C)C)SC1=S	11	0	3	-43	16*
COc1ccc(C(C(=O)NC2CCCCC2)n2c(=O)c(-c3cc4ccccc4[nH]3)nc3ccccc32)cc1 (stereo not given)	13	0	0	-4	5
CCC[C@@H]1C[C@@]1(CCC)[C@@H](NP(=O)(c1ccccc1)c1ccccc1)c1ccc(C(=O)OC)cc1	96*	0	0	-1	1
COc1ccc(-c2nc(-c3ccccn3)ncc2S(C)(=O)=O)cc1	-3	0	·	5	1
O=C1COc2ccc(S(=O)(=O)N3CCCCC3)cc2N1	1	0	0	2	-2
C/C=C/c1cnc2c(c1)C(=O)N([C@H](C)CO)C[C@H](C)[C@@H](CN(C)C(=O)NC1CCCCC1)O2	-18[16.7 µM]	0	0	4	1
CCOc1ccc(CN2CCN(Cc3nc(C(C)C)cs3)CC2CCO)cc1 (stereo not given)	-15	43*	·	0	·
C[C@@H]1CN([C@@H](C)CO)C(=O)c2cccc(NC(=O)Nc3ccc(C(F)(F)F)cc3)c2O[C@H]1CN(C)Cc1ccc(Cl)c(Cl)c1	85*[16.7 µM]	0	·	18	1
Cc1ccc(S(=O)(=O)N2[C@@H](c3ccc(C#N)cc3)C(C(=O)O)=C[C@H]2CC2CCCC2)cc1	9	1.4*	1	23	-4
C[C@H](CO)N1C[C@H](C)[C@H](CN(C)Cc2ccc(Oc3ccccc3)cc2)Oc2ccc(NS(=O)(=O)c3ccccc3)cc2C1=O	-23[16.7 µM]	0	0	-1	-2
Cc1noc(C)c1S(=O)(=O)N(C)C[C@H]1Oc2ccc(NS(=O)(=O)c3cn(C)cn3)cc2C(=O)N([C@@H](C)CO)C[C@H]1C	·	-1	0	-2	2
O=C(C1CC1)N1CC2(C1)[C@H](c1ccccc1)[C@H](CO)N2C(=O)CC1CC1	·	·	0	11	-1
C[C@H](CO)N1C[C@H](C)[C@@H](CN(C)S(C)(=O)=O)Oc2ccc(NC(=O)C3CCCCC3)cc2C1=O	11[16.7 µM]	0	-12	-3	-1
Cn1cc(SCC(=O)NC2CCCC2)c2ccccc21	-16	0	-1	87*	-1
COc1ccc(C(=O)NNC(=S)NC(=O)c2ccc(F)cc2)cc1Br	-4	0	0	-2	3
CCOC(=O)NC(C)N1C(=O)C2C3C=CC(C3)C2C1=O (stereo not given)	22	44*	·	-1	-3
O=C(c1sccc1-c1ccccc1)N1CCN(S(=O)(=O)c2ccccc2F)CC1	66*	0	·	0	-3
Cc1ccc(S(=O)(=O)N[C@H]2C=C[C@H](CC(=O)O)O[C@@H]2CO)cc1	-6[16.7 µM]	0	0	122*	-2
O=C(Nc1ccccc1)c1[nH]ncc1[N+](=O)[O-]	-22	·	·	·	·
N#C/C(=C(/O)COC(=O)c1ccc(C#N)cc1)c1nc2ccccc2s1	-8	44*	·	1	0
Cc1noc(C)c1S(=O)(=O)N(C)C[C@@H]1Oc2ccc(NC(=O)NC3CCCCC3)cc2CC(=O)N([C@@H](C)CO)C[C@@H]1C	62*[16.7 µM]	0	2	-5	-3
